Like-named read-outs stand apart in the source and are kept apart here. Marks after values point to notes of the source that are not given here.
Columns and labels:
FAAH [1] = biological target: T1, FAAH (Rattus norvegicus, UniProt P97612); assay: FAAH activity in vitro, rat brain membranes, [3H]-anandamide hydrolysis; format: biochemical
T1 sequence (P97612 1-579): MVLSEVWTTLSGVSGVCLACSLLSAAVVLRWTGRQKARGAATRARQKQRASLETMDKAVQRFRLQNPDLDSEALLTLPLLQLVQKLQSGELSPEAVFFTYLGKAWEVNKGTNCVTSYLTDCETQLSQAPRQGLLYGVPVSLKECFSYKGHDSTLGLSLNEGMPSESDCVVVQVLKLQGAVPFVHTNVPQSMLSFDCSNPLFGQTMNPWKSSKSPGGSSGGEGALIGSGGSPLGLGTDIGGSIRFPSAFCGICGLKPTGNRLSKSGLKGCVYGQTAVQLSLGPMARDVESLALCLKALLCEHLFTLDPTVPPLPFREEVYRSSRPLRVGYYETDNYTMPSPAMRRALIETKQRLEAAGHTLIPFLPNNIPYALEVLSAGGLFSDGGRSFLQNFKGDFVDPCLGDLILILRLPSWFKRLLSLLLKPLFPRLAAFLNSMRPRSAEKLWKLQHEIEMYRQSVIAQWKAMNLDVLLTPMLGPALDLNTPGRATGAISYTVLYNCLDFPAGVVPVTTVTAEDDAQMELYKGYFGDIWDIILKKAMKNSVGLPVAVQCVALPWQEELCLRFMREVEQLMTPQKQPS

Stability in rat plasma = format: in vitro ADME; conditions: for Rat Plasma t1/2: 80% rat plasma in PBS pH 7.4, 37 °C; for half-life at 1 μM: rat, pooled rat plasma diluted to 80% (vol/vol) with PBS, pH 7.4
Method in brief: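 Heparinized rat blood from cardiac puncture gave plasma (1,900 x g), pooled and diluted to 80% v/v with 100 mM PBS, pH 7.4. Test compound was added from a 100 μM DMSO stock and incubated at 37 °C with shaking. Timed samples were quenched in ice-cold acetonitrile, spun, and analysed by reversed-phase HPLC-UV against plasma calibration curves. Apparent t1/2 came from log-concentration-versus-time regression.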

[2] = Stability in phosphate buffered saline at pH 7.4; format: physicochemical; conditions: PBS pH 7.4, 37 °C; for pH 7.4 (%), percent remaining after 24 h incubation: 1 μM compound
Method in brief: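 Test compound at 1 μM final (1% DMSO) in 10 mM PBS, pH 7.4, at 37 °C. Aliquots were taken at intervals and quantified by LC against calibration curves built in spiked PBS. Reported as percent remaining after 24 h.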

[3] = Brain tissue and serum drug levels in mice by LC/MS; format: in vivo, mouse; conditions: 1 mg-kg^−1 i.p.; for AUC in the brain: 2 h time-course, n = 3; for Cmax in brain tissue: single administration, n = 3 per timepoint
FAAH [4] = biological target: T2, FAAH (Mus musculus, UniProt O08914); assay: Brain FAAH activity measured ex vivo after i.p. administration in mice; conditions: for ID50 / Percent FAAH activity remaining at 1 mg-kg^−1 / inhibition of brain FAAH activity in vivo: mice; for ID50 / inhibition of brain FAAH activity in vivo: i.p.; for ID50: brain FAAH activity ex vivo; for Percent FAAH activity remaining at 1 mg-kg^−1: 1 mg-kg^−1 i.p., brain FAAH ex vivo, printed in ID50 column; for inhibition of brain FAAH activity in vivo: doses up to 1 mg-kg^−1; for ED50: mouse, ip, read-out: ID50
T2 sequence (O08914 1-579): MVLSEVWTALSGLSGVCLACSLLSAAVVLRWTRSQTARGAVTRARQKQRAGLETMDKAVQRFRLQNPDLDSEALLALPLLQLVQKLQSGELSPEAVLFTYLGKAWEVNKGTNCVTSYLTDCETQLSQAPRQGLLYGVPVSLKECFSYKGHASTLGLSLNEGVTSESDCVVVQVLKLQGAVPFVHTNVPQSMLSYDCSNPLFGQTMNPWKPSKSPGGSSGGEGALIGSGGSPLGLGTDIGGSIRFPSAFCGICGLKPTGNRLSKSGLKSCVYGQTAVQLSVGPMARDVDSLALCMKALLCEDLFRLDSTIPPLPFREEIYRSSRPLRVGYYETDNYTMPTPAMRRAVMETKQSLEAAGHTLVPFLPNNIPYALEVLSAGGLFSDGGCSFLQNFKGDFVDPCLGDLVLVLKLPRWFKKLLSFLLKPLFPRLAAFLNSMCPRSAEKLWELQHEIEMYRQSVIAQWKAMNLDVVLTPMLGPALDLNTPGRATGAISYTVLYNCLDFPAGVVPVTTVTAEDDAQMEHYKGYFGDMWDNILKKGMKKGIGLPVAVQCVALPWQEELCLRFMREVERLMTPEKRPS
Method in brief: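 Mice received a single i.p. injection. Brains were frozen in liquid N2, thawed, homogenized in 10 vol ice-cold 50 mM Tris pH 7.5 with 0.32 M sucrose, and spun at 1000 x g for 10 min at 4 °C. Homogenate (50 μg protein) was incubated for 30 min at 37 °C in 50 mM Tris pH 7.5 with 0.05% fatty acid-free BSA and 10 μM anandamide plus [3H]-anandamide. Reactions were stopped with chloroform/methanol (1:1), and aqueous-layer radioactivity was scintillation counted.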

liver carboxylesterases = format: biochemical; conditions: rat liver microsomes, 30, 100 and 300 nM
Method in brief: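 Commercial rat liver microsomes (2.5 μg) were preincubated with test compound for 30 min at room temperature. p-Nitrophenylacetate was then added (1 mM final). After 20 min, p-nitrophenol formation was read as absorbance at 405 nm.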

[5] = rat brain membranes, 10 μM anandamide, no pre-incubation

Q: Which IC50 (FAAH [1]; [5]) does the source give for `O=C(NC1CCCCC1)Oc1cccc(-c2ccccc2)c1` [Compound 1a] here?
A: 25.6 ± 2 nM

Q: What about the “Rat Plasma t1/2” value (Stability in rat plasma) of the same molecule?
A: 42.7 ± 3.7 min

Q: What about the “pH 7.4 (%), percent remaining after 24 h incubation” value (from here on “pH 7.4 (%), percent remaining”) [2] of the same molecule?
A: 41.1 ± 1.1%

Q: And the “AUC in the brain” value [3]?
A: 2589 ± 423 arbitrary units

Q: And the “Cmax in brain tissue” value [3]?
A: 74 ± 3 pmol/g

Q: And the ID50 (FAAH [4])?
A: 0.81 mg/kg

Q: What does the source list for `O=C(NCCCCc1ccccc1)Oc1cccc(-c2ccccc2)c1` [Compound 1b]?
A: IC50 (FAAH [1]; [5]): 9.4 ± 2.8 nM; Rat Plasma t1/2 (Stability in rat plasma): 6.6 ± 0.7 min; plasma t1/2, fold shorter than URB524 (Stability in rat plasma; rat plasma, versus URB524): approximately 6 fold; pH 7.4 (%), percent remaining after 24 h incubation [2]: 35.9 ± 2.7%; ID50 (FAAH [4]): 0.96 mg/kg

Q: Which IC50 (FAAH [1]; [5]) does the source give for `O=C(NCCCCCCCCc1ccccc1)Oc1cccc(-c2ccccc2)c1` [Compound 1c] here?
A: 5.4 ± 0.5 nM

Q: And the “in vitro FAAH potency relative to parent URB524 (times more potent)” value (FAAH [1]; ratio of IC50 versus URB524)?
A: approximately 5 fold

Q: And the “Rat Plasma t1/2” value (Stability in rat plasma)?
A: 7.0 ± 0.1 min

Q: And the “pH 7.4 (%), percent remaining” value [2]?
A: 65.9 ± 3.1%

Q: What about the “Percent FAAH activity remaining at 1 mg-kg^−1” value (FAAH [4]) of the same molecule?
A: 105% ^[b]

Q: And the “inhibition of brain FAAH activity in vivo” value (FAAH [4])?
A: completely inactive in vivo

Q: For `NC(=O)c1cccc(-c2cccc(OC(=O)NC3CCCCC3)c2)c1` [Compound 1d], which half-life at 1 μM (Stability in rat plasma) is on record?
A: 33 ± 0.5 min

Q: And the “pH 7.4 (%), percent remaining” value [2]?
A: 40.2 ± 0.6%

Q: What about the “AUC in the brain” value [3] of the same molecule?
A: 6036 ± 899 arbitrary units

Q: What about the “Cmax in brain tissue” value [3] of the same molecule?
A: 226 ± 29 pmol/g

Q: And the ED50 (FAAH [4])?
A: 0.22 mg/kg

Q: With `NC(=O)c1cccc(-c2cccc(OC(=O)NCCCCCCCCc3ccccc3)c2)c1` [Compound 1f, 8-Phenyloctylcarbamic acid 3′-carbamoylbiphenyl-3-yl ester] as the molecule, how does the IC50 (FAAH [1]) read?
A: 0.26 ± 0.02 nM

Q: What about the half-life at 1 μM (Stability in rat plasma) of the same molecule?
A: 4 ± 0.1 min

Q: And the “pH 7.4 (%), percent remaining” value [2]?
A: 42.8 ± 1.4%

Q: What about the “drug levels in serum and brain after administration” value [3] of the same molecule?
A: little or no increase in drug levels in serum and brain

Q: And the “Percent FAAH activity remaining at 1 mg-kg^−1” value (FAAH [4])?
A: 65%^b

Q: What about the “inhibition of brain FAAH activity in vivo” value (FAAH [4]) of the same molecule?
A: little or no

Q: With `Nc1ccc(OC(=O)NC2CCCCC2)cc1-c1ccccc1` [Compound 1h, Cyclohexylcarbamic acid 6-aminobiphenyl-3-yl ester] as the molecule, how does the IC50 (FAAH [1]) read?
A: 27.2 ± 4.8 nM

Q: And the “pH 7.4 (%), percent remaining” value [2]?
A: 89.0 ± 0.5%

Q: And the ED50 (FAAH [4])?
A: 0.18 mg/kg

Q: What about the “effect on liver carboxylesterase activities compared to URB597” value (liver carboxylesterases) of the same molecule?
A: reduced effects on liver carboxylesterase activities

Q: Which results are given for `O=C(NC1CCCCC1)Oc1ccc([N+](=O)[O-])c(-c2ccccc2)c1` [Compound 1i, Cyclohexylcarbamic acid 6-nitrobiphenyl-3-yl ester]?
A: IC50 (FAAH [1]): > 30000 nM; pH 7.4, value expressed as t1/2 [2]: 1.7 ± 0.1 ^[c] min

Reference: article PMC3016090 (ChemMedChem, 2009)
